# PMI act hi M6P = increases human PMI activity with near-saturating mannose 6-phosphate; P34949; coupled PMI enzyme assay, resazurin fluorescence, 20 min; hits give high values; 1 = untreated enzyme, 0 = substrate-free blank; activation factor at 20 µM; actives 0.34% (n = 190,000);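 active = activation factor of 2 or more at 20 µM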
#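 Technique: Diaphorase-driven resazurin-to-resorufin fluorescence, excitation 544, emission 590 nm | Assay system: Human PMI in coupled enzyme assay | Times: Enzyme reaction with compound 20 min at room temperature | Medium: HEPES-buffered pH 7.4 with magnesium and detergent | Reagent: Mannose-6-phosphate 1.0 mM (near-saturating) plus 0.22 mM NADP+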
# L major viab = inhibitors of Leishmania major promastigote growth; Leishmania major promastigotes, resazurin fluorescence viability; inhibition, % at 10 µM; actives 9% (n = 200,000); in the data active = inhibition above about 50%;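 note: promastigotes grown with compound for 44 hours at 28 °C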
# Rad51 HR inh = Rad51 (human) homologous recombination inhibition; Q06609; inhibition, % at 10 µM; hRad51 DNA strand exchange, fluorescence dequenching; actives 0.085% (n = 200,000);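 active = inhibition above 40% at the single screening dose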;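 note: 0% = DMSO control wells and 100% = blanks with heterologous ssDNA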
# Target sequence (Q06609 whole entry, looked up): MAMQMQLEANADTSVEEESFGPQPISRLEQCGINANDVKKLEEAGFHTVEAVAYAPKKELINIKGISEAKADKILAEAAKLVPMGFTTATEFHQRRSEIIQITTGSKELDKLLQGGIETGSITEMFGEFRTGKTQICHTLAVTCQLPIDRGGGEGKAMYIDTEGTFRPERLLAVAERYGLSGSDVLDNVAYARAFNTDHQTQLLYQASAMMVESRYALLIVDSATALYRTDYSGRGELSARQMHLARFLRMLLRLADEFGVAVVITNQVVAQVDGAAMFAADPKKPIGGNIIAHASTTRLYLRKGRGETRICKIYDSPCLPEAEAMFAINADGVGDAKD
#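 System: human Rad51 nucleoprotein filaments preassembled on unlabelled ssDNA. Reagent: labelled 47-mer dsDNA for strand exchange. Schedule: 30-min compound preincubation and 15-min exchange, both room temperature. Measured by: FRET fluorescence dequenching, excitation 485 nm, emission 520 nm. Read-out: Fluorescence-based percent inhibition, control- and blank-normalised. Benchmarks: plate controls and plate blanks.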
# PMI act = increases human mannose-6-phosphate isomerase activity | P34949 | purified human PMI, coupled resazurin fluorescence, 20 min; hits give high values; 1 = vehicle control, 0 substrate-free wells | activation factor at 20 µM | actives 0.005% (n = 190,000) | AID 1214;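 active = activation factor of 2 or more at 20 µM, relative to plate controls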
# WT yeast gro inh = growth inhibition of WT yeast, mitochondrial fusion screen | mitochondrial fusion phenotypic screen, WT strain | inhibition, % at 10 µM | actives 2.1% (n = 190,000) | AID 1362; in the data active = inhibition above about 58%; tested in S. cerevisiae
# m-calpain inh = blocks pig calpain II enzyme activity. purified calpain II, fluorogenic peptide substrate, 30 min. inhibition, % at 16 µM. actives 0.37% (n = 220,000);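 active = inhibition above about 50%, limit read from the data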
# Active calls of the source: *; i = inactive; . = no result shown. Compounds with a hit are over-represented: about 9.8% of the library has one in this group of screens.
SMILES,PMI act hi M6P,L major viab,Rad51 HR inh,PMI act,WT yeast gro inh,m-calpain inh
COC(=O)c1ccccc1NC(=S)N(Cc1ccc2c(c1)OCO2)Cc1cc2cc(OC)ccc2[nH]c1=O,0.8,55*,-8,0.7,9,-103
c1ccc(CN2CCC(Nc3nc(-c4ccccc4)nc4ccccc34)CC2)cc1,1,100*,15,0.9,-28,-1
CC(C)CCN1CCN(Cc2cccs2)CC1CCO (centres undefined),0.9,0,.,0.9,0,18
O=C(Cc1ccc(Cl)cc1)NC(=S)Nc1ccccc1N1CCOCC1,0.8,5,-8,0.8,62*,13
Cc1ccc(NC(=S)N2CCN(C3CCCCC3)CC2)cc1,1.1,84*,-1,1,-21,4
NC(=S)N/N=C/c1cn(-c2ccccc2)nc1-c1cccnc1,.,.,13,.,.,33
COC(=O)/C(=C1/Oc2cc(C)oc(=O)c2S1)C(F)(F)F,0.9,49,4,1,27,0
COC(=O)c1ccc(CN2CCN(C3CCCCC3)C(CCO)C2)cc1 (centres undefined),1.1,54*,-7,1,-10,-5
CCn1ccnc1CN(C)Cc1nc(-c2ccccc2)no1,1.1,-4,3,1.1,4,0
Cc1cc(S(=O)(=O)N2CCN(C(=O)CCC(=O)N3CCOCC3)CC2)ccc1Br,.,.,1,.,.,-17
CN(C)C(=O)c1nc2ccc(Cl)cn2c1CNCc1ccccc1OC(F)(F)F,0.9,-4,.,0.9,4,-13
CC12CCC(=O)N1C(C(=O)OCC(=O)Nc1cc(S(=O)(=O)N3CCCCC3)ccc1Cl)CS2 (centres undefined),1,-1,18,0.9,8,28
CCCCCC(=O)Nc1nc(C)c(-c2csc(Nc3cc(OC)ccc3OC)n2)s1,0.9,51*,1,1,-19,0
COc1ccc(N2CCN(C(CNC(=O)C(=O)NCCc3c[nH]c4ccccc34)c3ccco3)CC2)cc1 (centres undefined),0.9,65*,6,0.8,13,-4
O=C(N/N=C/c1cccs1)c1cc(-c2ccc3ccccc3c2)n[nH]1,0.9,0,-12,0.9,32,-14
Cc1cc(C(=O)N/N=C/c2ccco2)c2ccccc2n1,1,15,.,1.1,-3,21
COc1cccc(-c2nnc(SC(C(=O)c3c[nH]c4ccccc34)c3ccccc3)n2C)c1 (centres undefined),0.8,98*,4,0.9,4,7
Cn1c(=O)c(/C=C/c2ccccc2)nc2ccccc21,1,-4,-3,1,-4,-334
CN1C(=O)/C(=C/c2cc(N=Nc3ccccc3)ccc2O)SC1=S,0.9,-19,3,1,96*,-77
Cc1ccccc1NC(=O)COC(=O)/C=C/c1cn(-c2ccccc2)nc1-c1cccnc1,0.7,53*,-11,0.9,9,-21
Clc1ccc(C[n+]2cc(-c3ccccc3)n3c2CCC3)cc1Cl,1,99*,-7,1,1,25
COc1ccc(OC)c2c(C)cc(C)nc12,0.8,-1,.,0.9,3,13
S=C(NCc1ccncc1)Nc1cccc(Cl)c1,1,12,-8,1.1,-3,2
CCCCC(CC)C(=O)Nc1ccc(C#N)cc1 (centres undefined),0.9,21,6,0.9,13,-25
C/C(=C\c1ccccc1)CN(C)CCN(C)C,1.1,97*,-1,1.1,-12,-29
SMILES,PMI act hi M6P,L major viab,Rad51 HR inh,PMI act,WT yeast gro inh,m-calpain inh
O=C(c1cccc(C(=O)N2CCN(Cc3ccccc3)CC2)c1)N1CCN(Cc2ccccc2)CC1,0.9,-7,4,0.9,4,-3
Nc1ncc(-n2cncn2)c(-c2ccc(Cl)cc2)n1,0.9,-2,17,0.9,2,-28
COc1cccc(NC(=O)Cc2ccccc2)c1,1,0,-1,0.9,4,-4
S=C(Nc1ccc(Nc2ccccc2)cc1)Nc1ccccn1,0.7,47,7,0.7,81*,4
O=c1[nH]c(=O)n([C@H]2C[C@H](O)[C@@H](CO)O2)cc1F,0.9,82*,-2,1,-5,-13
COCCN(C(=S)Nc1c(C)cc(C)cc1C)C(C)c1cccnc1 (centres undefined),0.9,89*,3,0.9,-2,-5
Cc1ccc(S(C)(=O)=O)cc1S(=O)(=O)Nc1ccccc1,1.1,50*,2,1,-6,4
Nc1nonc1C(=O)N/N=C/c1ccc(-c2cccc(C(=O)O)c2)o1,0.8,-2,4,0.9,-20,-225
Cc1ccc(C)c(N2CCN(C(=O)Cc3ccc(-n4c(=O)[nH]c5ccsc5c4=O)cc3)CC2)c1,1.1,51*,-2,0.9,-9,-49
O=C(CSc1ccc(Cl)cc1)Nc1cccc(NC(=O)c2ccco2)c1,0.8,97*,-7,0.8,-11,16
O=C(c1ccccc1)C1CN(Cc2ccccc2)CCC1(O)c1ccccc1 (centres undefined),0.8,62*,-19,0.8,35,45
O=C(CNC(=O)c1cccs1)OCC(=O)c1ccccc1Cl,1,-9,6,1.1,2,-16
N/C(Cc1ccc([N+](=O)[O-])cc1)=N\OC(=O)c1ccc2ccccc2c1,1.1,17,3,1.1,81*,-13
CC(OC(=O)c1ccncc1)C(=O)NC1CCCC1 (centres undefined),1,-4,11,1,2,-30
Cc1cc(Br)ccc1NC(=O)CN1C(=O)C2C3CC(c4ccccc4)C(C3)C2C1=O (centres undefined),0.8,55*,.,0.8,78*,-9
CCc1cccc(CC)c1NC(=O)CSc1nnc(CCC(=O)O)c(=O)[nH]1,1,-9,7,1,-7,-2
CCCN1CCN(CCCNC(=S)Nc2ccc(F)cc2)CC1,1.1,3,4,1.1,-2,23
C/C(=N\Nc1ccc(C(=O)O)cc1)c1ccc(-n2ccnc2)cc1,2*,-10,6,1.6,-8,-24
COc1ccc(C(=O)Nc2ccc(S(=O)(=O)N3CCCCC3)cc2)cc1OC,1,67*,-5,0.9,-6,-2
O=[N+]([O-])c1cc(CN2CCC(O)CC2)ccc1Cl,1.1,-1,3,1,-7,-12
CC1(C)CC(=O)C(C=Nc2cccnc2/N=C/C2=C(O)CC(C)(C)CC2=O)=C(O)C1,0.4,2,1,0.8,-6,11
Cc1ccccc1OCC(=O)OCC(=O)NCc1cccs1,1,-8,21,1,16,24
Oc1ccccc1/C=N/Nc1cccc2cccnc12,1.8,-5,-6,1.3,-3,32
Cc1nn(C)c(Cl)c1CN1CCC(CO)(CCOc2ccccc2)CC1,0.9,72*,10,0.9,0,-13
CC(=O)N1[C@H](C)C=C[C@]1(Cc1ccccc1)C(=O)NCCN1CCOCC1,.,.,-1,.,.,.
CN1CCN(CC(O)COC(c2ccccc2)c2ccccc2)CC1 (centres undefined),1,-1,12,1,-10,5

# Screening data as filed in PubChem BioAssay.
